These results are taken from PMC10905692 (ACS Omega, 2024).

Entries after “also recorded” stand apart in the source; their conditions may differ.

The target of assay [1] is T1, PTP1B (Homo sapiens, UniProt P18031).
T1 sequence (P18031 1-435): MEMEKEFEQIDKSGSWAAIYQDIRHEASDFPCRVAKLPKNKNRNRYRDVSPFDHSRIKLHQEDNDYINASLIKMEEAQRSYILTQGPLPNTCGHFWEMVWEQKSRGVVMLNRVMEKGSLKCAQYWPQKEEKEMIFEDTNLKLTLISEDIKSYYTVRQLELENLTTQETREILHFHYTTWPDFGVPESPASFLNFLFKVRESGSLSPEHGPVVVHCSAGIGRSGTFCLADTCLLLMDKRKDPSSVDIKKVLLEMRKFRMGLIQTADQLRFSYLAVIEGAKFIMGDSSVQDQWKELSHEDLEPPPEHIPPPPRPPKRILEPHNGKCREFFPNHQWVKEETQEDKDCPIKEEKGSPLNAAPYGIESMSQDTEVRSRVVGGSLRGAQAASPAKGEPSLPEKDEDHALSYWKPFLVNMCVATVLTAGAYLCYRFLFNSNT
The assay is described as follows: PTP1B inhibitory assay. Type of assay: biochemical.

Assay [2] addresses T1, PTP1B. The assay is described as follows: Enzyme kinetic assay. Type of assay: biochemical. The settings on record: for kinetic mode: Lineweaver–Burk plots; for KIS: inhibition constant for enzyme–substrate complex. In outline: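 Human recombinant PTP1B in Tris-HCl pH 7.5 buffer (25 mM Tris, 1 mM EDTA, 2 mM 2-mercaptoethanol, 1 mM dithiothreitol); test compounds dissolved in DMSO. Steady-state rates were taken across varied inhibitor and substrate concentrations and analysed by Lineweaver–Burk and Dixon plots. KI and KIS came from secondary plots of slopes or 1/Vmax intercepts vs inhibitor concentration (eqs 2–4). Reversibility was judged from activity vs enzyme concentration at several inhibitor levels.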

The target of assay [3] is T1, PTP1B. The assay is described as follows: Time-dependent assays and progress curves. Type of assay: biochemical. In outline:
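PTP1B was preincubated with test compound for 0, 5, 10, 15, 30, 45, 60 or 75 min (0.2 μM), then residual activity was read. Progress curves were recorded at actual substrate concentration across several inhibitor concentrations by absorbance at 405 nm, […] the ~10 min lag. vi, vs, kobs and Ki app were fitted with eqs 5–8. kobs was plotted against inhibitor concentration to give k3 and k4.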

The target of assay [4] is T1, PTP1B. Nature of the assay: Fluorescence quenching measurement of binding affinity. The settings on record: for n (number of binding sites) / KSV (Stern–Volmer constant): fluorescence quenching; for KSV (Stern–Volmer constant): 0–25 μM inhibitor. In outline:
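Intrinsic fluorescence quenching of human recombinant PTP1B, at the enzyme level of the activity assays, in assay buffer. Test compound was added at 0, 1.6, 3.2, 6.2, 12.5 and 25 μM. Emission spectra were recorded over 300–400 nm with 250 nm excitation and 2 nm slits. KSV was obtained by Stern–Volmer analysis; binding constant KA and number of sites n from eqs 9–10.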

[5] abbreviates: Ki (inhibition constant), estimated using Dixon plots.
The mark [6] stands for this setting: KI, inhibition constant for free enzyme, secondary plots.

For orientation: Kd means the free concentration of one partner at which half of the binding sites on the other are occupied at equilibrium, for simple one-to-one binding. A lower Kd goes with tighter binding. Regarding `CC1(C)C=Cc2c(cc(O)c3c2O[C@H](c2ccccc2)[C@@H](O)C3=O)O1` [Compound 1, (2R,3R)-3,5-dihydroxy-8,8-dimethyl-2-phenyl-2,3-dihydro-4H,8H-pyrano[2,3-f]chromen-4-one], the “fold more effective (inhibition activity)” value on PTP1B [1] (trans 1 vs cis 2) worked out at 13 fold. At PTP1B [2] (setting [5]), the Ki is 70 nM. Further, the kinetic mode result on PTP1B [2] is given as “competitive mode; also recorded: competitive inhibitors”. The “reversibility of the inhibitor to the enzyme” value at PTP1B [2] (initial velocity plots at different inhibitor concentrations) was “typical reversibility”. At PTP1B [3], the Ki is 64.1 nM. For the same molecule, the time-dependent inhibition type entry on PTP1B [3] (preincubation 0–75 min, kobs vs inhibitor concentration linear) is given as “simple slow-binding inhibitor; also recorded: slow binding mode; also recorded: slow binding characteristics”. In addition, at PTP1B [3] (slow-binding, progress curves), the k3 was 0.2262 μM^–1 min^–1 and the k4 came to 0.0145 min^–1. Also, at PTP1B [4], the Kd is 27.8 µM, the “n (number of binding sites)” value came to 1.09 and the “KSV (Stern–Volmer constant)” value is reported as 0.4375 × 10^5 L·mol^–1.
By IC50 is commonly meant the concentration that inhibits the measured activity by half. Take `CC1(C)C=Cc2c(cc(O)c3c2O[C@H](c2ccccc2)[C@H](O)C3=O)O1` [Compound 2, (2R,3S)-3,5-dihydroxy-8,8-dimethyl-2-phenyl-2,3-dihydro-4H,8H-pyrano[2,3-f]chromen-4-one]: the IC50 at PTP1B [1] is 2.24 ± 0.5 µM. Further, on PTP1B [2] (setting [5]), the Ki was 1040 nM. Moreover, at PTP1B [2], the kinetic mode result was “competitive inhibitors”. Also, on PTP1B [4], the Kd is 370 µM, the “n (number of binding sites)” value worked out at 1.16 and the “KSV (Stern–Volmer constant)” value is listed as 0.0304 × 10^5 L·mol^–1.
In the case of `CC1(C)C=Cc2c(cc(O)c3c2O[C@H](c2ccc(O)cc2)[C@@H](O)C3=O)O1` [Compound 5, yukovanol], inhibition on PTP1B [1] was half-maximal at 3.07 ± 0.2 µM (IC50). Further, the “fold effective vs mother compound” value at PTP1B [1] (pyran compound 5 vs 6) came out at 9 fold. For the same molecule, the Ki on PTP1B [2] (setting [5]) was 3460 nM. Also, the kinetic mode result at PTP1B [2] is given as “noncompetitive inhibitor”. Moreover, at PTP1B [4], the Kd is 1110 µM, the “n (number of binding sites)” value was determined as 1.20 and the “KSV (Stern–Volmer constant)” value was 0.0132 × 10^5 L·mol^–1.
`O=C1c2c(O)cc(O)cc2O[C@H](c2ccc(O)cc2)[C@H]1O` [Compound 6, dihydrokaempferol]: on PTP1B [1], the IC50 was determined as 35.4 ± 0.7 µM. The Ki on PTP1B [2] (setting [5]) is 34700 nM. Moreover, the kinetic mode entry on PTP1B [2] is recorded as “noncompetitive”. On PTP1B [4], the Kd came to 10000 µM, the “n (number of binding sites)” value is reported as 0.79 and the “KSV (Stern–Volmer constant)” value was 0.0002 × 10^5 L·mol^–1.
Turning to `CC1(C)C=Cc2c(cc(O)c3c(=O)cc(-c4ccc(O)cc4)oc23)O1` [Compound 7, atalantoflavone], the IC50 against PTP1B [1] was 1.19 ± 0.3 µM. For the same molecule, the Ki on PTP1B [2] (setting [5]) is 450 nM. For the same molecule, the kinetic mode entry at PTP1B [2] is listed as “competitive”. Besides, at PTP1B [4], the Kd is 72.5 µM, the “n (number of binding sites)” value was determined as 0.93 and the “KSV (Stern–Volmer constant)” value is 0.0569 × 10^5 L·mol^–1.
For `O=c1cc(-c2ccc(O)cc2)oc2cc(O)cc(O)c12` [Compound 8, apigenin], on PTP1B [1], the IC50 was determined as 5.99 ± 0.5 µM. Besides, the Ki on PTP1B [2] (setting [5]) was 2900 nM. The kinetic mode entry on PTP1B [2] is recorded as “competitive”. Also, on PTP1B [4], the Kd is 769 µM, the “n (number of binding sites)” value is 1.02 and the “KSV (Stern–Volmer constant)” value is on record as 0.0056 × 10^5 L·mol^–1.
On to `O=c1cc(-c2ccc(O)cc2O)oc2cc(O)cc(O)c12` [Compound 10, norartocarpetin], for which, on PTP1B [1], the IC50 turned out to be 3.39 ± 0.2 µM. The Ki at PTP1B [2] (setting [6]) came out at 2680 nM. Further, at PTP1B [2] (setting [5]), the Ki was 2710 nM. In addition, the kinetic mode entry on PTP1B [2] was “mixed-type inhibitions; also recorded: mixed type I”. For the same molecule, the KIS at PTP1B [2] (secondary plots) turned out to be 5.23 µM. Also, at PTP1B [4], binding was put at a Kd of 833 µM, the “n (number of binding sites)” value was determined as 1.06 and the “KSV (Stern–Volmer constant)” value was 0.0124 × 10^5 L·mol^–1.
On PTP1B [1], `O=c1cc(-c2ccc(O)cc2)oc2cc(O[C@@H]3O[C@H](CO)[C@@H](O)[C@H](O)[C@H]3O)cc(O)c12` [Compound 13, apigenin-7-O-β-D-glucopyranoside] came in with an IC50 of 0.22 ± 0.3 µM. On PTP1B [1] (glycosides 11 vs 6 and 13 vs 8), the “fold better inhibition than mother skeleton” value came out at 27 fold. This molecule also yielded a Ki on PTP1B [2] (setting [6]) of 180 nM. For the same molecule, on PTP1B [2] (setting [5]), the Ki was 180 nM. The kinetic mode entry on PTP1B [2] is “mixed type I”. The molecule also returned a KIS at PTP1B [2] (secondary plots) of 0.80 µM. Also, on PTP1B [4], the Kd was 22.1 µM, the “n (number of binding sites)” value is recorded as 0.97 and the “KSV (Stern–Volmer constant)” value is listed as 0.3803 × 10^5 L·mol^–1.
